# Laboratory results reported in publication PMC4576993 (Leukemia, 2011).
# Values joined by “and” are separate entries in the source; they are usually repeats but may differ in a detail not shown here. Equal values may be shown once. “Also recorded” adds a separate entry of the source.
# How the values were obtained:
# Assay type in all cases: in vivo, human
# [1] = Plasma vosaroxin pharmacokinetics in patients; conditions: for half-life: T1/2, mean
# [2] = Renal excretion of vosaroxin and metabolites in urine, 24 h after first dose; conditions: 24 h after first dose, 18 and 27 mg/m^2 weekly, eight patients
# [3] = test system: relapsed or refractory leukemia; test: Clinical response
# How it was run: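 Dosing was a ~10 min IV infusion, either weekly (days 1, 8, 15; 18–90 mg/m2) or twice weekly (days 1, 4, 8, 11; 9–50 mg/m2), in 28-day cycles, up to 4(+2) cycles. Marrow aspirate or biopsy and peripheral blood were taken at each cycle end (~day 28). Response followed IWG criteria: MLFS was marrow blasts <5%; CR added no circulating blasts, no extramedullary disease, neutrophils >1×10^9/l and platelets ≥100×109/l; CRp was CR with incomplete platelet recovery.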
# [4] = test system: phosphorylated H2AX (γH2AX) in peripheral blood blasts; test: γH2AX in patient peripheral blood blasts by flow cytometry
# How it was run: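 Peripheral blood blasts from 10 weekly-schedule patients were sampled on days 1 and 8, predose and 2 h postdose. Ficoll-enriched cells were fixed in 70% ethanol at 4 °C and stained in TBS/4% FBS/0.1% Triton X-100. Primary was anti-phospho-Ser139 H2AX or IgG1 isotype (1:500, 2 h), then Alexa488 anti-mouse (1:200, 1 h) with 5 μg/ml RNase, then 2% formaldehyde. Flow cytometry used […]. %γH2AX-positive was set against isotype overlays.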
smiles,measurement,setting,value
"CN[C@H]1CN(c2ccc3c(=O)c(C(=O)O)cn(-c4nccs4)c3n2)C[C@@H]1OC [vosaroxin, (+)-1,4-dihydro-7-(trans-3-methoxy-4-methylamino-1-pyrrolidinyl)-4-oxo-1-(2-thiazolyl)-1,8-naphthyridine-3-carboxylic acid]","Differences in clearance based on age, sex, body weight or body surface area",[1]; age overall and <65 versus ≥65 years,No significant differences in clearance
same,Average total body clearance,[1]; all patients,2 l/h/m^2
same,Induction or inhibition of vosaroxin metabolism after repeated doses,"[1]; clearance compared weekly vs days 1, 4, 8 and 11",No induction or inhibition of vosaroxin metabolism was evident
same,Plasma exposure (AUC) versus dose,[1]; dose range 9–90 mg/m^2,dose proportional; also recorded: increased proportionally with an increase in dose
same,AUC(0-t),"[1]; human, plasma, intravenous, 72 mg/m2",32500 ng·h/mL
same,AUC(0-inf),"[1]; human, plasma, intravenous, 72 mg/m2, AUCinf, mean, weekly, Day 1, 72 mg/m^2, N 11, cycle 1",39400 ng·h/mL
same,clearance,"[1]; human, plasma, intravenous, 72 mg/m2, CL, mean, weekly, Day 1, 72 mg/m^2, N 11, cycle 1",69.3 mL/min
same,MRT,"[1]; human, plasma, intravenous, 72 mg/m2, MRT, mean, weekly, Day 1, 72 mg/m^2, N 11, cycle 1",33.9 h
same,Vd,"[1]; human, plasma, intravenous, 72 mg/m2, Vss, mean, weekly, Day 1, 72 mg/m^2, N 11, cycle 1",130 L
same,Cmax,"[1]; human, plasma, intravenous, 72 mg/m^2",1920 ng/mL
same,AUC(0-inf),"[1]; human, plasma, intravenous, AUCinf, mean, twice weekly, Day 1, 9–50 mg/m^2, N 31, cycle 1",14200 ng·h/mL
same,AUC(0-inf),"[1]; human, plasma, intravenous, AUCinf, mean, twice weekly, Day 8, 9–50 mg/m^2, N 29, cycle 1",15600 ng·h/mL
same,AUC(0-inf),"[1]; human, plasma, intravenous, AUCinf, mean, twice weekly, Day 11, 9–50 mg/m^2, N 28, cycle 1",16000 ng·h/mL
same,clearance,"[1]; human, plasma, intravenous, Average total body clearance, all patients",66.7 mL/min
same,clearance,"[1]; human, plasma, intravenous, CL, mean, twice weekly, Day 1, 9–50 mg/m^2, N 31, cycle 1",72.8 mL/min
same,clearance,"[1]; human, plasma, intravenous, CL, mean, twice weekly, Day 8, 9–50 mg/m^2, N 29, cycle 1",75.7 mL/min
same,clearance,"[1]; human, plasma, intravenous, CL, mean, twice weekly, Day 11, 9–50 mg/m^2, N 28, cycle 1",75.3 mL/min
same,clearance,"[1]; human, plasma, intravenous, CL, mean, weekly, Day 1, 18–90 mg/m^2, N 41, cycle 1",65.3 mL/min
same,MRT,"[1]; human, plasma, intravenous, MRT, mean, twice weekly, Day 1, 9–50 mg/m^2, N 31, cycle 1",33.9 h
same,MRT,"[1]; human, plasma, intravenous, MRT, mean, twice weekly, Day 8, 9–50 mg/m^2, N 29, cycle 1",28.6 h
same,MRT,"[1]; human, plasma, intravenous, MRT, mean, twice weekly, Day 11, 9–50 mg/m^2, N 28, cycle 1",30.8 h
same,half-life,"[1]; human, plasma, intravenous, twice weekly, Day 1, 9–50 mg/m^2, N 31, cycle 1",26.6 h
same,half-life,"[1]; human, plasma, intravenous, twice weekly, Day 4, 9–50 mg/m^2, N 30, cycle 1",28.2 h
same,Vd,"[1]; human, plasma, intravenous, Vss, mean, twice weekly, Day 1, 9–50 mg/m^2, N 31, cycle 1",142 L
same,Vd,"[1]; human, plasma, intravenous, Vss, mean, twice weekly, Day 8, 9–50 mg/m^2, N 29, cycle 1",126 L
same,Vd,"[1]; human, plasma, intravenous, Vss, mean, twice weekly, Day 11, 9–50 mg/m^2, N 28, cycle 1",136 L
same,Drug accumulation (AUC72 ratio) day 11/day 1,"[1]; twice-weekly schedule, repeated doses, n=28, P<0.05",1.2
same,Drug accumulation (AUC72 ratio) day 4/day 1,"[1]; twice-weekly schedule, repeated doses, n=29, P<0.05",1.2
same,Average renal excretion of the total dose infused,[2],2.35%
same,Median time to morphologic leukemia-free state after first dose,[3]; 16 patients,32.5 days
same,"Time to morphologic leukemia-free state after first dose, range",[3]; 16 patients,21–51 days
same,Patients with response of CR or CRp,"[3]; 73 treated patients, both schedules",Five
same,Additional patients with morphologic leukemia-free state (beyond CR/CRp),[3]; both schedules,11 patients
same,"Duration of CR/CRp responses, range",[3]; five responding patients,1.7–19.2 months
same,Median duration of CR/CRp responses,[3]; five responding patients,3.1 months
same,Patients achieving morphologic leukemia-free state,[3]; once weekly with ≥50 mg/m^2,12 patients
same,Patients achieving morphologic leukemia-free state,[3]; twice weekly with ≥30 mg/m^2,4 patients
same,Time plasma concentration >1 μmol/l in the other two patients with CR or CRp,[3]; weekly time above threshold,10 h and 16 h
same,Increase in γH2AX,"[4]; day 1, 2 h postdose, patients with blasts ≥5%",1.8 fold
same,Increase in γH2AX,"[4]; day 1, 2 h postdose, patients with bone marrow blasts <5% after treatment",2.6 fold
same,Increase in γH2AX,"[4]; day 8, 2 h postdose, patients with blasts ≥5%",1.7 fold
same,Increase in γH2AX,"[4]; day 8, 2 h postdose, patients with bone marrow blasts <5% after treatment",3.8 fold
same,Patients with increased γH2AX after the first dose,"[4]; weekly schedule, 50 mg/m^2 or higher, 2 h postdose day 1",7 of 10
same,Patients with γH2AX higher than at baseline before treatment on day 8,"[4]; weekly schedule, day 8 predose",9 of 10
